# Reference: ChEMBL document CHEMBL1153494, “Design, synthesis, enzyme inhibition, and tumor cell growth inhibition of 2-anilinobenzamide derivatives as SIRT1 inhibitors” (Bioorg Med Chem, 2009)
# Columns and labels:
# [1] = test system: Daudi; experiment: Growth inhibition of human Daudi cells at 100 uM after 24 hrs by alamar blue assay; assay type: functional; conditions: 72 h, in the assay text read “after 72 hrs” for “after 24 hrs”
# Method in brief: (§1)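 Cells came from ATCC and were grown with penicillin/streptomycin and FBS: HCT116 in McCoy's 5A, Daudi in RPMI. They were seeded at 5000 cells/well; after 24 h, compounds in medium were added at various concentrations for 72 h at 37 °C, 5% CO₂. AlamarBlue was then added for 3 h, fluorescence read (ex 530 / em 590 nm), and % cell growth calculated.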
# [2] = test system: HCT-116; experiment: Growth inhibition of human HCT116 cells after 24 hrs by alamar blue assay; assay type: functional; conditions: HCT-116, 72 h, in the assay text read “after 72 hrs” for “after 24 hrs”; method in brief: as §1
# [3] = molecular target: T1, NAD-dependent protein deacetylase sirtuin-1 (Homo sapiens, UniProt Q96EB6); experiment: Inhibition of human recombinant SIRT1 by fluorimetric analysis
# T1 sequence (Q96EB6 whole entry): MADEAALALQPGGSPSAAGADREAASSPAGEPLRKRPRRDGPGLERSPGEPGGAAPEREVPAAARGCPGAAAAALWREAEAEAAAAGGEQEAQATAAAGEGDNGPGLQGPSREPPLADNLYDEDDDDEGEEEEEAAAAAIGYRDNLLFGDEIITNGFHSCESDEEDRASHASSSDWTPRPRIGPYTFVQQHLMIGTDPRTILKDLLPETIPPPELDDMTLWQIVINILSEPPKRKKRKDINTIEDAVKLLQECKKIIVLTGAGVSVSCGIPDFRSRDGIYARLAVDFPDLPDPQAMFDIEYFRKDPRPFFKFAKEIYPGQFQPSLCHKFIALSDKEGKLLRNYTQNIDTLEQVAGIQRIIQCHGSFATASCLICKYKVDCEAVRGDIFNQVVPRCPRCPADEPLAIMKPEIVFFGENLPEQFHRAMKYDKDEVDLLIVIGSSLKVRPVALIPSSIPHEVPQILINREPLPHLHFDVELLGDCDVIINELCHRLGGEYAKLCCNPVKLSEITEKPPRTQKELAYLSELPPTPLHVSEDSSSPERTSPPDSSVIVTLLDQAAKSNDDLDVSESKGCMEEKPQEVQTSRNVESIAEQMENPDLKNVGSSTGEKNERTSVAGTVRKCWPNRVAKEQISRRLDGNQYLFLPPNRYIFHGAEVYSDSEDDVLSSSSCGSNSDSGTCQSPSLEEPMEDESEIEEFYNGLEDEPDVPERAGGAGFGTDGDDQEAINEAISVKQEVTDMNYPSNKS
# Method in brief: (§2)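 Recombinant human SIRT1 was incubated at 37 °C with Fluor de Lys-SIRT1 substrate, NAD⁺ and a range of sample concentrations. After 60 min the reaction was stopped with Fluor de Lys Developer II containing nicotinamide. Fluorescence (ex 360 nm / em 460 nm) was read 45 min later, and % inhibition was taken relative to control wells.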
# [4] = test system: HCT-116; experiment: Growth inhibition of human HCT116 cells at 100 uM after 24 hrs by alamar blue assay; assay type: functional; conditions: HCT-116, 72 h, in the assay text read “after 72 hrs” for “after 24 hrs”; method in brief: as §1
# [5] = test system: Daudi; experiment: Growth inhibition of human Daudi cells after 24 hrs by alamar blue assay; assay type: functional; conditions: 72 h, in the assay text read “after 72 hrs” for “after 24 hrs”; method in brief: as §1
# [6] = molecular target: T1, NAD-dependent protein deacetylase sirtuin-1; experiment: Inhibition of human recombinant SIRT1 at 300 uM by fluorimetric analysis; method in brief: as §2
compound,measurement,setting,value
NC(=O)c1ccccc1Nc1cccc(-c2ccccc2)c1,inhibition at 100 µM,[1],108%
same,GI50,[2],43 µM
same,IC50,[3],52 µM
same,inhibition at 100 µM,[4],126%
same,GI50,[5],26 µM
NC(=O)c1ccccc1Nc1cccc(Oc2ccccc2)c1,inhibition at 100 µM,[1],103%
same,GI50,[2],50 µM
same,IC50,[3],58 µM
same,inhibition at 100 µM,[4],126%
same,GI50,[5],31 µM
NC(=O)c1ccccc1Nc1cccc(/C=C/C(=O)O)c1,inhibition at 100 µM,[1],0%
same,GI50,[2],> 100 µM
same,IC50,[3],58 µM
same,inhibition at 100 µM,[4],0%
same,GI50,[5],> 100 µM
NC(=O)c1ccccc1Sc1ccccc1,IC50,[3],78 µM
COC(=O)/C=C/c1cccc(Nc2ccccc2C(N)=O)c1,IC50,[3],65 µM
Cc1cccc(Nc2ccccc2C(N)=O)c1,IC50,[3],68 µM
NC(=O)c1ccccc1Nc1cccc(CO)c1,inhibition at 100 µM,[1],0%
same,GI50,[2],> 100 µM
same,IC50,[3],60 µM
same,inhibition at 100 µM,[4],4%
same,GI50,[5],> 100 µM
NC(=O)c1ccccc1Nc1cccc(Sc2ccccc2)c1,IC50,[3],89 µM
NC(=O)c1ccccc1Nc1ccc(-c2ccccc2)cc1,inhibition (INH),[6],36%
NC(=O)c1ccccc1Nc1cccc(CCO)c1,inhibition at 100 µM,[1],6%
same,GI50,[2],> 100 µM
same,IC50,[3],72 µM
same,inhibition at 100 µM,[4],12%
same,GI50,[5],> 100 µM
NC(=O)c1ccccc1Nc1ccccc1 [ANILINOBENZAMIDE],inhibition at 100 µM,[1],74%
same,GI50,[2],> 100 µM
same,IC50,[3],56 µM
same,inhibition at 100 µM,[4],21%
same,GI50,[5],77 µM
